According to ChEMBL document CHEMBL2146413, “Mammalian multidrug resistance lipopentasaccharide inhibitors from Ipomoea alba seeds” (J Nat Prod, 2012):
≈ marks a conversion by molar mass, not a printed value.

Legend:
MDR [1] = assay: Inhibition of MDR in vinblastine-resistant human MCF7 cells assessed as decrease in vinblastine IC50 at 5 ug/mL after 72 hrs by SRB assay; assay type: cell-based
Method in brief: (§1)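 Vinblastine (0.00064−10 μg/mL) was given with or without glycolipid at 25 or 5 μg/mL for 72 h at 37 °C, 5% CO2, then read by SRB assay. Vinblastine IC50 came from a semilog plot. Reversal fold = IC50 of vinblastine alone / IC50 with glycolipid. Reserpine 5 μg/mL served as positive control. Values are mean ± SD of three independent experiments.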

MDR [2] = assay: Inhibition of MDR in drug-sensitive human MCF7 cells assessed as decrease in vinblastine IC50 at 5 ug/mL after 72 hrs by SRB assay; assay type: cell-based; method in brief: as §1
MDR [3] = assay: Inhibition of MDR in vinblastine-sensitive human MCF7 cells assessed as decrease in vinblastine IC50 at 5 ug/mL after 72 hrs by SRB assay; assay type: cell-based; method in brief: as §1
MCF7 [4] = assay: Cytotoxicity against drug-sensitive human MCF7 cells after 72 hrs by SRB assay; assay type: functional, cell-based; conditions: MCF7, 72 h
Method in brief: (§2)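 Log-phase cells in RPMI 1640 + 10% FBS, 37 °C, 5% CO2, exposed in triplicate to 0.2−25 μg/mL test sample for 72 h. Growth read by sulforhodamine B. IC50 = concentration giving 50% inhibition of control growth, taken from a semilog plot of concentration against % growth inhibition. Vinblastine served as positive control. Resistant line MCF-7/Vin was kept with or without 0.192 μg/mL vinblastine.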

MDR [5] = assay: Inhibition of MDR in drug-sensitive human MCF7 cells assessed as decrease in vinblastine IC50 at 25 ug/mL after 72 hrs by SRB assay; assay type: cell-based; method in brief: as §1
MDR [6] = assay: Inhibition of MDR in vinblastine-sensitive human MCF7 cells assessed as decrease in vinblastine IC50 at 25 ug/mL after 72 hrs by SRB assay; assay type: cell-based; method in brief: as §1
MCF7 [7] = assay: Cytotoxicity against vinblastine-reasistant human MCF7 cells after 72 hrs by SRB assay; assay type: functional, cell-based; conditions: MCF7, 72 h; method in brief: as §2
MDR [8] = assay: Inhibition of MDR in vinblastine-resistant human MCF7 cells assessed as decrease in vinblastine IC50 at 25 ug/mL after 72 hrs by SRB assay; assay type: cell-based; method in brief: as §1
MCF7 [9] = assay: Cytotoxicity against vinblastine-sensitive human MCF7 cells after 72 hrs by SRB assay; assay type: functional, cell-based; conditions: MCF7, 72 h; method in brief: as §2

How did the fold change (FC) (MDR [1]) turn out when COC(=O)[C@H]1[C@H]2C[C@@H]3c4[nH]c5cc(OC)ccc5c4CCN3C[C@H]2C[C@@H](OC(=O)c2cc(OC)c(OC)c(OC)c2)[C@@H]1OC was run?
The fold change (FC) was 4.4.

What about the fold change (FC) (MDR [2]) of the same compound?
Its fold change (FC) is 15.7.

What about the fold change (FC) (MDR [3]) of the same compound?
The fold change (FC) was 29.2.

What does the source list for C/C=C(\C)C(=O)O[C@H]1[C@H](O[C@H]2[C@@H]3O[C@H]4[C@H](O[C@@H](CCCCC)CCCCCCCCCC(=O)O[C@H]2[C@H](O)[C@@H](CO[C@@H]2O[C@H](C)[C@@H](O)[C@H](OC(=O)/C(C)=C/C)[C@H]2O[C@@H]2O[C@@H](C)[C@H](O)[C@@H](O)[C@H]2O)O3)O[C@H](C)[C@@H](O)[C@@H]4O)O[C@@H](C)[C@H](O)[C@H]1O [ALBINOSIDE III]?
IC50 (MCF7 [4]): > 20 µg/mL; fold change (FC) (MDR [5]): > 73.4; fold change (FC) (MDR [6]): > 1690; IC50 (MCF7 [7]): > 20 µg/mL; fold change (FC) (MDR [8]): > 2140; IC50 (MCF7 [9]): > 20 µg/mL

C/C=C(\C)C(=O)O[C@H]1[C@@H]2O[C@H]3[C@H](O[C@@H](CCC)CCCCCCCCCC(=O)O[C@@H]4[C@@H](O)[C@H](C)O[C@@H](O[C@@H]5[C@@H](O[C@@H]6O[C@@H](C)[C@H](O)[C@@H](O)[C@H]6O)[C@H](O[C@H]([C@H]1O)[C@H](C)O2)O[C@H](C)[C@H]5OC(=O)/C(C)=C/C)[C@@H]4O)O[C@H](C)[C@@H](O)[C@@H]3O [ALBINOSIDE II] was tested. Which IC50 (MCF7 [4]) did it give?
Its IC50 is greater than 20 µg/mL.

And the fold change (FC) (MDR [5])?
Its fold change (FC) is 1.9.

And the fold change (FC) (MDR [6])?
Its fold change (FC) is 1.3.

What about the IC50 (MCF7 [7]) of the same compound?
The IC50 was greater than 20 µg/mL.

What about the fold change (FC) (MDR [8]) of the same compound?
Its fold change (FC) is 2.6.

What about the IC50 (MCF7 [9]) of the same compound?
Its IC50 is greater than 20 µg/mL.

Which results are given for CCC[C@H]1CCCCCCCCCC(=O)O[C@H]2[C@H](O[C@H]3[C@H](OC[C@H]4O[C@@H](O[C@H]5[C@H](O1)O[C@H](C)[C@@H](O)[C@@H]5O)[C@H](O[C@@H]1O[C@@H](C)[C@H](OC(C)=O)[C@@H](O)[C@H]1O)[C@@H](O)[C@@H]4O)O[C@H](C)[C@@H](O)[C@@H]3O)O[C@@H](C)[C@H](OC(=O)[C@H](C)[C@@H](C)O)[C@H]2O [ALBINOSIDE I]?
IC50 (MCF7 [4]): > 20 µg/mL; fold change (FC) (MDR [5]): 2.1; fold change (FC) (MDR [6]): 4.2; IC50 (MCF7 [7]): > 20 µg/mL; fold change (FC) (MDR [8]): 3.1; IC50 (MCF7 [9]): > 20 µg/mL

For CC[C@]1(O)C[C@@H]2CN(CCc3c([nH]c4ccccc34)[C@@](C(=O)OC)(c3cc4c(cc3OC)N(C)[C@H]3[C@@](O)(C(=O)OC)[C@H](OC(C)=O)[C@]5(CC)C=CCN6CC[C@]43[C@@H]65)C2)C1 [VINBLASTINE], which IC50 (MCF7 [4]) is on record?
Its IC50 is 0.047 µg/mL (≈ 0.058 µM).

What about the IC50 (MCF7 [7]) of the same compound?
The IC50 was 1.37 µg/mL (≈ 1.69 µM).
